Laboratory results published in ChEMBL document CHEMBL3399994, “Improving both aqueous solubility and anti-cancer activity by assessing progressive lead optimization libraries” (Bioorg Med Chem Lett, 2015).
Values after ≈ are worked out from the molar mass of the structure shown.

How the values were obtained:
[1] = Solubility in pH 7.4 buffer after 18 hrs by UV spectroscopy based microSol assay; assay type: physicochemical; conditions: for solubility: buffer, pH 7.4, 18 h; for solubility at 18 h: pH 7.4 buffer, pH 7.4
[2] = Cytotoxicity against human H460 cells after 48 hrs by SRB assay; assay type: functional, cell-based; conditions: NCI-H460, 48 h
[3] = Cytotoxicity against human H460/TaxR cells after 48 hrs by SRB assay; assay type: functional, cell-based
[4] = Cytotoxicity against human NHFB cells after 48 hrs by SRB assay; assay type: cell-based
[5] = Cytotoxicity against human H460 cells assessed as cell viability at 10 uM after 48 hrs by SRB assay; assay type: functional; conditions: NCI-H460, 48 h, read-out: Activity
Procedure, shortened: (§1)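 Single-concentration screen at 10 µM in normal human fibroblasts, NSCLC H460 cells and their drug-resistant H460_TaxR variant. Viability was read out by sulforhodamine B (SRB) staining and expressed relative to DMSO-treated cells, set as 100%.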

[6] = Cytotoxicity against human H460/TaxR cells assessed as cell viability at 10 uM after 48 hrs by SRB assay; assay type: functional; conditions: read-out: Activity; procedure, shortened: as §1
[7] = Cytotoxicity against human NHFB cells assessed as cell viability at 10 uM after 48 hrs by SRB assay; assay type: cell-based; conditions: read-out: Activity; procedure, shortened: as §1

Compound | solubility [1] [µg/mL] | solubility at 18 h [1] [µg/mL] | EC50 [2] [µM] | EC50 [3] [µM] | EC50 [4] [µM] | viability at 10 µM [5] [%] | viability at 10 µM [6] [%] | viability at 48 h, 10 µM [7] [%]
CCN(CC)c1ccc(/C=C2/SC(Nc3ccccc3Cl)=NC2=O)cc1 |  | 0.01 (≈ 0.0259 µM) |  |  |  | 25.1 | 29.5 | 85
Cc1ccccc1/N=C1\NC(=O)/C(=C\c2ccc(N(C)C)cc2)S1 |  | 0.27 (≈ 0.8 µM) |  |  |  | 17.6 | 41 | 86.5
CCN(CC)c1ccc(/C=C2/SC(Nc3ccc(Oc4ccccc4)cc3)=NC2=O)cc1 |  |  |  |  |  | > 100 | 64.6 | > 100
O=C1N=C(Nc2ccccc2Cl)S/C1=C/c1ccc(N2CCOCC2)cc1 |  | 0.05 (≈ 0.125 µM) |  |  |  | 48.2 | 41.4 | 94.2
CN(C)c1ccc(/C=C2/SC(=Nc3ccc(O)cc3)NC2=O)cc1 |  | 0.01 (≈ 0.0295 µM) |  |  |  | 94.4 | 47.9 | 96.5
O=C1N=C(Nc2ccc(O)cc2)S/C1=C/c1ccc(N2CCNCC2)cc1 |  | 13.9 (≈ 36.5 µM) |  |  |  | 83.9 | 85.5 | 98.9
CN1CCN(c2ccc(/C=C3/SC(Nc4ccc(O)cc4)=NC3=O)cc2)CC1 |  | 0.01 (≈ 0.0253 µM) |  |  |  | > 100 | > 100 | 94.3
CCCSc1ccc2nc(NC(=O)OC)[nH]c2c1 [ALBENDAZOLE] |  | 2.3 (≈ 8.67 µM) |  |  |  |  |  | 
CN(C)c1ccc(/C=C2/SC(=Nc3ccccc3)NC2=O)cc1 | 0.1 (≈ 0.309 µM) |  | 0.72 | 0.98 | > 100 | 19.8 | 29.4 | 68.3
CCN(CC)c1ccc(/C=C2/SC(Nc3ccc(O)cc3)=NC2=O)cc1 |  |  |  |  |  | 94.3 | 48.2 | 93.7
CN(C)c1ccc(/C=C2/SC(N(c3ccccc3)c3ccccc3)=NC2=O)cc1 |  |  | > 100 | > 100 | > 100 |  |  | 
O=C1N=C(N(c2ccccc2)c2ccccc2)S/C1=C/c1ccc(N2CCOCC2)cc1 | 0.01 (≈ 0.0226 µM) |  | > 100 | > 100 | > 100 |  |  | 
CN1CCN(c2ccc(/C=C3/SC(N(C)c4ccccc4)=NC3=O)cc2)CC1 | 18.91 (≈ 48.2 µM) |  | > 100 | > 100 | > 100 |  |  | 
CN(C)c1ccc(/C=C2/SC(Nc3ccc(Oc4ccccc4)cc3)=NC2=O)cc1 |  | 0.01 (≈ 0.0241 µM) |  |  |  | > 100 | 88.2 | 100
NC(=O)N1c2ccccc2C=Cc2ccccc21 [CARBAMAZEPINE] | 22 (≈ 93.1 µM) |  |  |  |  |  |  | 
CN1CCN(c2ccc(/C=C3/SC(Nc4ccccc4Cl)=NC3=O)cc2)CC1 |  | 0.43 (≈ 1.04 µM) |  |  |  | 98.2 | 52.7 | 96

Continued, in another order:

solubility [1] [µg/mL] | solubility at 18 h [1] [µg/mL] | Compound | EC50 [2] [µM] | EC50 [3] [µM] | EC50 [4] [µM] | viability at 10 µM [5] [%] | viability at 10 µM [6] [%] | viability at 48 h, 10 µM [7] [%]
0.5 (≈ 1.48 µM) |  | CN(C)c1ccc(/C=C2/SC(N(C)c3ccccc3)=NC2=O)cc1 | 0.08 | 0.16 | > 100 |  |  | 
 | 0.2 (≈ 0.547 µM) | CCN(CC)c1ccc(/C=C2/SC(Nc3ccccc3C)=NC2=O)cc1 |  |  |  | 8.3 | 24.6 | 80.6
 | 0.19 (≈ 0.498 µM) | O=C1N=C(Nc2ccc(O)cc2)S/C1=C/c1ccc(N2CCOCC2)cc1 |  |  |  | 88.9 | > 100 | 92.8
 | 0.14 (≈ 0.351 µM) | O=C1N=C(Nc2ccccc2Cl)S/C1=C/c1ccc(N2CCNCC2)cc1 |  |  |  | 98.1 | 77.4 | 99.3
 | 0.1 (≈ 0.212 µM) | CN1CCN(c2ccc(/C=C3/SC(Nc4ccc(Oc5ccccc5)cc4)=NC3=O)cc2)CC1 |  |  |  | 46.7 | 49.8 | 90.9
33.7 (≈ 107 µM) |  | CNC(=C[N+](=O)[O-])NCCSCc1ccc(CN(C)C)o1 [RANITIDINE] |  |  |  |  |  | 
0.1 (≈ 0.274 µM) |  | O=C1N=C(Nc2ccccc2)S/C1=C/c1ccc(N2CCOCC2)cc1 | > 100 | > 100 | > 100 | 96.1 | 77.5 | 97.4
1.68 (≈ 4.61 µM) |  | O=C1N=C(Nc2ccccc2)S/C1=C/c1ccc(N2CCNCC2)cc1 | > 100 | > 100 | > 100 | > 100 | 89.3 | 97
 | 0.1 (≈ 0.219 µM) | O=C1N=C(Nc2ccc(Oc3ccccc3)cc2)S/C1=C/c1ccc(N2CCOCC2)cc1 |  |  |  | 72.6 | 46.8 | 98
3.89 (≈ 10.3 µM) |  | CN(C1=NC(=O)/C(=C\c2ccc(N3CCNCC3)cc2)S1)c1ccccc1 | > 100 | > 100 | > 100 |  |  | 
0.11 (≈ 0.242 µM) |  | CN1CCN(c2ccc(/C=C3/SC(N(c4ccccc4)c4ccccc4)=NC3=O)cc2)CC1 | > 100 | > 100 | > 100 |  |  | 
0.35 (≈ 0.925 µM) |  | CN1CCN(c2ccc(/C=C3/SC(Nc4ccccc4)=NC3=O)cc2)CC1 | 1.4 | 2.5 | 6.4 | 13.9 | 11.3 | 93.8
 | 0.02 (≈ 0.0559 µM) | CN(C)c1ccc(/C=C2/SC(=Nc3ccccc3Cl)NC2=O)cc1 |  |  |  | 8.82 | 39.3 | > 100
 | 0.78 (≈ 2.06 µM) | Cc1ccccc1NC1=NC(=O)/C(=C\c2ccc(N3CCOCC3)cc2)S1 |  |  |  | 43.8 | 70.2 | 80.8
 | 3.83 (≈ 10.1 µM) | Cc1ccccc1NC1=NC(=O)/C(=C\c2ccc(N3CCNCC3)cc2)S1 |  |  |  | 65.1 | 50.1 | 62.8
 | 0.1 (≈ 0.219 µM) | O=C1N=C(Nc2ccc(Oc3ccccc3)cc2)S/C1=C/c1ccc(N2CCNCC2)cc1 |  |  |  | 49.3 | 45.4 | 82.9
5.06 (≈ 13.3 µM) |  | CN(C1=NC(=O)/C(=C\c2ccc(N3CCOCC3)cc2)S1)c1ccccc1 | 8.9 | 2.9 | > 100 |  |  | 
0.01 (≈ 0.0234 µM) |  | CCN(CC)c1ccc(/C=C2/SC(N(c3ccccc3)c3ccccc3)=NC2=O)cc1 | > 100 | > 100 | > 100 |  |  | 
0.1 (≈ 0.285 µM) |  | CCN(CC)c1ccc(/C=C2/SC(Nc3ccccc3)=NC2=O)cc1 | 6.9 | 9.9 | > 100 | 19.5 | 30.1 | 96.9
0.15 (≈ 0.34 µM) |  | O=C1N=C(N(c2ccccc2)c2ccccc2)S/C1=C/c1ccc(N2CCNCC2)cc1 | > 100 | > 100 | > 100 |  |  | 
 | 0.89 (≈ 2.27 µM) | Cc1ccccc1NC1=NC(=O)/C(=C\c2ccc(N3CCN(C)CC3)cc2)S1 |  |  |  | 88.6 | 34.3 | 80.2
0.01 (≈ 0.0274 µM) |  | CCN(CC)c1ccc(/C=C2/SC(N(C)c3ccccc3)=NC2=O)cc1 | 0.28 | 0.43 | > 100 |  |  | 
